Laboratory results from article PMC5795620 (Journal of medicinal chemistry, 2017).

Key:
[1] = Metabolic stability in swine plasma; assay type: in vitro ADME; settings: 60 min incubation in swine plasma
[2] = Metabolic stability in swine brain homogenate; assay type: in vitro ADME; settings: 10 μM, 0-60 min
[3] = nonhuman primate, systemic administration; cited from earlier work
[4] = Metabolic stability in mouse plasma; assay type: in vitro ADME; settings: representative chromatogram (Figure S1)
EcoHIV-infected mice = test: Radial arm water maze in EcoHIV-infected mice; assay type: in vivo, mouse; settings: control for visual or motor function; 1 mg/kg, ip, qod
Summary of the method: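 Male C57BL/6J mice, 5 weeks old, randomized (n = 8/group) to drug or saline starting 1 day before ip EcoHIV (2 × 106 pg p24) or sham PBS inoculation. Dosing continued through 30-day infection and testing. From day 30 p.i., six-lane opaque-water RAWM with visual cues. After hidden-platform trials, latency to a visible platform measured in the same context.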

EcoHIV = EcoHIV viral load in spleen and brain by qPCR; assay type: in vivo, mouse; settings: EcoHIV-infected mice, 1 mg/kg, ip, qod
[5] = Overt toxicity observation in mice during 14 treatment; assay type: in vivo, mouse; settings: 1 mg/kg, ip, qod over infection period and testing

CC(C)OC(=O)[C@H](CCC(=O)C=[N+]=[N-])NC(=O)OCOC(=O)C(C)(C)C [Compound 13a, Isopropyl 6-Diazo-5-oxo-2-((((pivaloyloxy)methoxy)-carbonyl)amino)hexanoate]
Stability in swine plasma (in words) [1]: labile

CC(C)OC(=O)[C@H](CCC(=O)C=[N+]=[N-])NC(=O)OC(C)(C)OC(=O)C(C)(C)C [Compound 13e, Isopropyl 6-Diazo-5-oxo-2-((((2-(pivaloyloxy)propan-2-yl)-oxy)carbonyl)amino)hexanoate]
Metabolic lability in swine brain homogenate (in words) [2]: mostly stable

CC(C)OC(=O)[C@H](CCC(=O)C=[N+]=[N-])NC(=O)OC(OC(=O)C(C)(C)C)C(C)C (mixture of isomers) [Compound 13c, Isopropyl 6-Diazo-2-(((2-methyl-1-(pivaloyloxy)propoxy)-carbonyl)amino)-5-oxohexanoate]
Metabolic lability in swine brain homogenate (in words) [2]: readily biotransformed

CC(C)OC(=O)[C@H](CCC(=O)C=[N+]=[N-])NC(=O)O[C@H](C)OC(=O)C(C)(C)C [Compound 13b, Isopropyl 6-Diazo-5-oxo-2-(((1-(pivaloyloxy)ethoxy)-carbonyl)amino)hexanoate]
Metabolic lability in swine brain homogenate (in words) [2]: moderately labile
Enhancement in the CSF-to-plasma ratio of 14 exposure relative to equimolar 14 [3]: about 10 fold

CC(C)OC(=O)[C@H](CCC(=O)C=[N+]=[N-])NC(=O)OC(OC(=O)C(C)(C)C)c1ccccc1 (some centres unmarked) [Compound 13d, Isopropyl 6-Diazo-5-oxo-2-(((phenyl(pivaloyloxy)methoxy)-carbonyl)amino)hexanoate]
Time to complete conversion to 14 in mouse plasma [4]: ≤ 10 min
Metabolic lability in swine brain homogenate (in words) [2]: readily biotransformed

[N-]=[N+]=CC(=O)CC[C@H](N)C(=O)O [Compound 14, 6-diazo-5-oxo-L-norleucine]
RAWM escape latency to a visible platform (EcoHIV-infected mice): no effect
EcoHIV viral load in the brain (EcoHIV): no effect
EcoHIV viral load in the spleen (DNA copies) (EcoHIV; p = 0.022): slight increase
Overt signs of toxicity (diarrhea, weight loss) [5]: no mice exhibited overt signs of toxicity
